Measured values taken from ChEMBL document CHEMBL1177765, “Synthesis and biological evaluation of new cytotoxic azanaphthoquinone pyrrolo-annelated derivatives” (Bioorg Med Chem Lett, 2010).
Values after ≈ are worked out from the molar mass of the structure shown. Active and inactive are the calls of the source. The calls are words filed in the database; no cut-off is given here.

Tests used:
[1] = Cytotoxicity against human RKOp27 cells after 48 hrs by XTT assay; format: functional, cell-based; details: RKOp27, 48 h
How it was run: (§1)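 XTT assay of cell proliferation after 48 h exposure. EC50 is the concentration giving 50% inhibition, fitted by nonlinear regression to data from at least two independent assays.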

NCI-H460 [2] = test: Cytotoxicity against human NCI-H460 cells after 48 hrs by XTT assay; format: functional, cell-based; details: NCI-H460, 48 h; how it was run: as §1
SF-268 [3] = test: Cytotoxicity against human SF268 cells after 48 hrs by XTT assay; format: functional, cell-based; details: SF-268, 48 h; how it was run: as §1
SK-OV-3 [4] = test: Cytotoxicity against human SKOV3 cells after 48 hrs by XTT assay; format: functional, cell-based; details: SK-OV-3, 48 h; how it was run: as §1
[5] = Cytotoxicity against human KB/HeLa cells after 48 hrs by XTT assay; format: functional, cell-based; how it was run: as §1
[6] = Cytotoxicity against human RKOp27IND cells after 48 hrs by XTT assay; format: functional, cell-based
[7] = Cytotoxicity against human RKOp27 cells at 3.16 ug/mL after 48 hrs by XTT assay; format: functional; details: RKOp27, 48 h
SK-OV-3 [8] = test: Cytotoxicity against human SKOV3 cells at 3.16 ug/mL after 48 hrs by XTT assay; format: functional; details: SK-OV-3, 48 h
NCI-H460 [9] = test: Cytotoxicity against human NCI-H460 cells at 3.16 ug/mL after 48 hrs by XTT assay; format: functional; details: NCI-H460, 48 h
[10] = Cytotoxicity against human RKOp27IND cells at 3.16 ug/mL after 48 hrs by XTT assay; format: functional
[11] = Cytotoxicity against human KB/HeLa cells at 3.16 ug/mL after 48 hrs by XTT assay; format: functional
SF-268 [12] = test: Cytotoxicity against human SF268 cells at 3.16 ug/mL after 48 hrs by XTT assay; format: functional; details: SF-268, 48 h
[13] = Cell cycle arrest in human RKOp27IND cells assessed as accumulation at G2/M phase; format: functional, cell-based
[14] = Cell cycle arrest in human RKOp27 cells assessed as accumulation at G2/M phase; format: functional, cell-based
Nucleic Acid = test: Binding affinity to DNA at 125 uM; format: nucleic-acid assay
How it was run: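 UV-absorbance DNA intercalation assay. Stocks up to 5 mM were made in 5% (v:v) DMSO or methanol, then diluted stepwise in pH 7 buffer (5 mM NaH2PO4, 5 mM Na2HPO4, 70 mM NaCl) to give absorbance maximum about 1–2. Spectra were read from 350 to 600 nm with or without 2 mg/ml calf thymus DNA. Acridine orange was the reference.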

Row | Activity (Nucleic Acid) | SMILES | EC50 [1] | EC50 (NCI-H460 [2]) | EC50 (SF-268 [3]) | EC50 (SK-OV-3 [4]) | EC50 [5] | EC50 [6] | inhibition at 3.16 µg/mL [7] | inhibition at 3.16 µg/mL (SK-OV-3 [8]) | inhibition at 3.16 µg/mL (NCI-H460 [9]) | inhibition at 3.16 µg/mL [10] | inhibition at 3.16 µg/mL [11] | inhibition at 3.16 µg/mL (SF-268 [12]) | Activity [13] | Activity [14]
1 |  | CN(C)CCn1ccc2c1C(=O)c1nccnc1C2=O | 1.19 µg/mL (≈ 4.42 µM) | 1.12 µg/mL (≈ 4.15 µM) | 2.7 µg/mL (≈ 9.99 µM) | 3 µg/mL (≈ 11.1 µM) | 1.37 µg/mL (≈ 5.06 µM) | 2.97 µg/mL (≈ 11 µM) |  |  |  |  |  |  |  | 
2 |  | CN(C)CCn1ccc2c1C(=O)c1ncccc1C2=O |  |  |  |  |  |  | < 50% | < 50% | < 50% | < 50% | < 50% | < 50% |  | 
3 |  | CN(C)CCn1ccc2c1C(=O)c1ccncc1C2=O | 3 µg/mL (≈ 11.1 µM) | 3 µg/mL (≈ 11.1 µM) | 3 µg/mL (≈ 11.1 µM) | 3 µg/mL (≈ 11.1 µM) | 3 µg/mL (≈ 11.1 µM) | 3 µg/mL (≈ 11.1 µM) |  |  |  |  |  |  |  | 
4 |  | CN(C)CCCn1ccc2c1C(=O)c1cccnc1C2=O |  |  |  |  |  |  | < 50% | < 50% | < 50% | < 50% | < 50% | < 50% |  | 
5 |  | CN(C)CCCn1ccc2c1C(=O)c1cncnc1C2=O | 0.246 µg/mL (≈ 0.865 µM) | 0.177 µg/mL (≈ 0.623 µM) | 0.198 µg/mL (≈ 0.696 µM) | 0.452 µg/mL (≈ 1.59 µM) | 0.28 µg/mL (≈ 0.985 µM) | 0.44 µg/mL (≈ 1.55 µM) |  |  |  |  |  |  |  | 
6 |  | CN(C)CCn1ccc2c1C(=O)c1cccnc1C2=O |  |  |  |  |  |  | < 50% | < 50% | < 50% | < 50% | < 50% | < 50% |  | 
7 |  | CN(C)CCCn1ccc2c1C(=O)c1ncccc1C2=O |  |  |  |  |  |  | < 50% | < 50% | < 50% | < 50% | < 50% | < 50% |  | 
8 |  | CN(C)CCCn1ccc2c1C(=O)c1ccncc1C2=O | 3 µg/mL (≈ 10.6 µM) | 3 µg/mL (≈ 10.6 µM) | 3 µg/mL (≈ 10.6 µM) | 3 µg/mL (≈ 10.6 µM) | 3 µg/mL (≈ 10.6 µM) | 3 µg/mL (≈ 10.6 µM) |  |  |  |  |  |  |  | 
9 |  | CN(C)CCCn1ccc2c1C(=O)c1nccnc1C2=O |  |  |  |  |  |  | < 50% | < 50% | < 50% | < 50% | < 50% | < 50% |  | 
10 | inactive | CN(C)CCn1ccc2c1C(=O)c1cncnc1C2=O | 0.173 µg/mL (≈ 0.64 µM) | 0.082 µg/mL (≈ 0.303 µM) | 0.107 µg/mL (≈ 0.396 µM) | 0.239 µg/mL (≈ 0.884 µM) | 0.173 µg/mL (≈ 0.64 µM) | 0.377 µg/mL (≈ 1.39 µM) |  |  |  |  |  |  | inactive | inactive
